Hits are enriched below; roughly 4.6% of the tested compounds scored in any of these assays.
TAAR1 ag: human TAAR1 agonism; CHO RD-HGA16 TAAR1, Fluo-8 calcium fluorescence; vehicle wells 0%, saturating PEA agonist 100%; activation, % at 3 µM; 360,000 compounds, 0.99% hits;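 active means activation above the mean activation of all test compounds in the run plus 3 SD, cut at about 38% in these data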
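Assay system – CHO-derived RD-HGA16 cells with stable Gα16 and human TAAR1 · Compound dosing – one-point dosing at 3 µM (nominal) · Incubation – 17-24 h seeding, 75 min 37 °C dye, 30 min RT · Measured by – kinetic Fluo-8 calcium fluorescence · Control set – DMSO vehicle as 0%, PEA at EC100 as 100% · Repeats – single well for each compound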
TAAR1 antagonist: human TAAR1 antagonism; Q96RJ0; CHO RD-HGA16 TAAR1, Fluo-8 calcium fluorescence, antagonist; inhibition, % at 3 µM; 360,000 compounds, 1.5% hits; AID 624466;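 active means inhibition above a per-plate cutoff, the mean inhibition of test compounds on that plate plus 3 SD, cut at about 49% in these data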;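 further: 0% = DMSO plus EC80 beta-PEA response and 100% = DMSO alone without agonist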
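Test system: CHO RD-HGA16 cells bearing hTAAR1 | Reagent: β-PEA, EC80 | Compound dosing: 3 µM, single point | Schedule: Dye loading 75 min at 37 °C, then 30 min room temperature | Signal: Calcium fluorescence with Fluo-8 | Evaluation: Percent inhibition of PEA-evoked calcium signal, max/basal emission ratio | Control set: DMSO-only wells and EC80 β-PEA-stimulated wells | Repeats: Singlicate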
OX1R antag-1: antagonists of human orexin 1 receptor (OX1R). O43613. OX1R-expressing cells, FRET antagonist read-out. inhibition, % at 6.6 µM. 330,000 compounds, 1.8% hits; in the data active means inhibition mostly above about 38%, no sharp cut-off; inactive means mostly below about 40%;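 further: 0% = agonist challenge alone and 100% = reference antagonist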
Target sequence (O43613 whole entry, looked up): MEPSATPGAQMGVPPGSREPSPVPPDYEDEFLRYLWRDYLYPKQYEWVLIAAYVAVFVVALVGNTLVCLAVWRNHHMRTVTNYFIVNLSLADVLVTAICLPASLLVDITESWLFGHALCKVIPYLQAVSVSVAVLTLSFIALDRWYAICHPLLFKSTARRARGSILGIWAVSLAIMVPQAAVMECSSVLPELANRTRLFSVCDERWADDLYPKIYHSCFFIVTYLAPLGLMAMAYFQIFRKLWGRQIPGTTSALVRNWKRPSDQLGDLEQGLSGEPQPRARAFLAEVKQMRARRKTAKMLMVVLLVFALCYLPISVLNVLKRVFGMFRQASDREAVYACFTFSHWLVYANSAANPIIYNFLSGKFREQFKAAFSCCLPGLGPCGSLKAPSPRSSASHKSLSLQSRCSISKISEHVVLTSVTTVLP
CHO parental Ca: counter-screen: ATP calcium response change in parental CHO cells | parental CHO-K1, ATP-induced calcium, Fluo-8 fluorescence | inhibition, % at 5.6 µM | 330,000 compounds, 0.63% hits | AID 463079;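 active means inhibition above that plate's mean sample inhibition plus 3 SD, cut at about 26% in these data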;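 further: 0% = ATP-challenged DMSO wells and 100% = DMSO wells without ATP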
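Test system: untransfected parental CHO cell line. Compound: one dose, 5.6 µM nominal. Detection: intracellular calcium via Fluo-8 no-wash fluorescent dye. Measure: % inhibition. Benchmarks: ATP-challenged DMSO wells low, unchallenged DMSO wells high.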
OX1R antag-2: human HCRTR1 antagonism; O43613; CHO/OX1R cells, Fluo-8 calcium fluorescence, orexin A; inhibition, % at 5 µM; 330,000 compounds, 0.43% hits;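 active means inhibition above its plate's threshold, mean inhibition of all tested compounds on the plate plus 3 SD, cut at about 37% in these data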;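 further: 0% = orexin A challenge wells and 100% = SB-334867-A antagonist wells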
GPR7 antagonist: blocks human GPR7 receptor signaling | AID 1861 | 290,000 compounds, 1.1% hits | inhibition, % at 4.4 µM | GPR7-expressing cells, fluorescence antagonist assay; in the data active means inhibition above about 16%, passing the limit was not always enough;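 further: cells stimulated with the agonist NPW; 0% = agonist with vehicle and 100% = vehicle without agonist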
Active calls of the source: *; · = not tested or not shown; ! = not active in a repeat.

SMILES	TAAR1 ag	TAAR1 antagonist	OX1R antag-1	CHO parental Ca	OX1R antag-2	GPR7 antagonist
O=C(NCC1CCCCC1)c1ccc([N+](=O)[O-])cc1	2	1	27	2	-10	-4
O=C(CSc1ccc2c(c1)OCCO2)N1CCN(c2ccccc2O)CC1	8	10	·	·	·	·
O=C(O)c1ccc(COc2ccc3ccccc3c2/C=C2/NC(=O)N(Cc3ccc(F)cc3)C2=O)cc1	14	56*	·	·	·	-2
O=C(OCC(=O)c1c[nH]c2ccccc12)c1ccc([N+](=O)[O-])s1	25	7	51*	-2	2	-2
O=C(COC(=O)c1cccc([N+](=O)[O-])c1)c1ccc(OCc2ccccc2)cc1	1	-2	5	53*	53*	3
COC(=O)c1c(-c2ccc(S(C)(=O)=O)cc2)sc2ccc(OC)cc12	9	49*	3	-12	6	·
COc1ccc(-n2ccnc2CN2CCCC(CO)(Cc3cccc(OC)c3)C2)cc1 (stereo unspecified)	5	-5	41	-21	-33	-9
COc1ccc(CCCNC(=O)C2CCC(=O)N(CCc3cccc(F)c3)C2)cc1 (stereo unspecified)	0	-2	14	-26	-9	-1
COc1ccc(NC(=O)c2oc3ccccc3c2C)c(OC)c1	10	-11	53*	-21	2	0
C=CCNC(=O)C1CC2Cn3c(nc4cc(C)c(C)cc43)C2N1C (stereo unspecified)	-2	7	-1	-2	-11	·
O=C(c1ccc([N+](=O)[O-])s1)N1CCN(c2ccccc2)CC1	3	9	54*	-2	-17	7
COc1ccc(OC)c(NC(=O)c2cccc(NC(=O)c3ccccc3)c2)c1	5	18	54*	-15	-14	-1
Cc1ccc(NC(=O)[C@@H]2CCCN2S(=O)(=O)c2ccc(Cl)cc2)cc1	0	-30	48*	-9	16	·
COCCNC(=O)C1(C)CCN(C(=O)c2cc(C)nn2C(C)(C)C)C1 (stereo unspecified)	2	-7	·	·	·	·
CCN1CCN(Cc2ccc(NC(=O)c3cc(NC(=O)c4ccno4)cc(OC)c3)cc2C(F)(F)F)CC1	7	14	15	-6	-17	·
C[C@H](O)[C@@H]1C(=O)N2CCc3c([nH]c4c(-c5ccccc5)cccc34)[C@@H]2C[C@@H]1N(C)C(=S)Nc1ccc(C#N)cc1	4	6	·	·	·	·
COc1cccc(CNC(=O)CC2C(=O)NCCN2CCCc2ccccc2)c1 (stereo unspecified)	19	-15	20	-20	-29	-1
COc1cc(N/C(=C\C(=O)c2ccccc2)c2ccccc2)ccc1Cl	1	-10	·	·	·	·
CCOc1ccc(/C=C/C(=O)c2ccccc2)cc1	1	-11	-2	-15	-52	12
Cc1cc(C)cc(NC(=O)CSc2ccc(-c3cccs3)nn2)c1	-1	-10	62*	-26	8	3
O=C(Nc1ccc([N+](=O)[O-])cc1)c1ccccc1	4	4	15	3	7	0
C[C@H](O)[C@@H]1CN2CCc3ccc(-c4ccc5c(c4)OCO5)cc3[C@@H]2C[C@@H]1N(C)C(=O)c1ccco1	-1	-11	·	·	·	·
CCOC(=O)c1ccc(-n2cccc2/C=C2\NC(=O)NC2=O)cc1	16	51*	12	-18	-5	·
CCc1ccc(NC(=O)CSc2nc(C)cs2)cc1	5	-24	·	·	·	·
Cc1ccc(OCC(=O)Nc2ccc([N+](=O)[O-])cn2)cc1C	-5	4	18	42*	-8	-2
SMILES	TAAR1 ag	TAAR1 antagonist	OX1R antag-1	CHO parental Ca	OX1R antag-2	GPR7 antagonist
Cc1ccc(O)c(-c2cc(-c3cccc(Br)c3)n[nH]2)c1	-1	6	12	54*	24	-15
CC1CCC(C(C)C)C(OC(=O)Cn2c(-c3ccc(Br)cc3)[n+](C)c3ccccc32)C1 (stereo unspecified)	7	6	17	30*!	8	74*
CC[C@H](C)[C@H](NC(N)=O)C(=O)NCCc1ccc(OC)c(OC)c1	2	-18	8	-4	1	-12
CCn1c(O)c(N=NC(=O)c2cccs2)c2ccccc21	4	22	76*	-25	8	-1
COc1ccc(NS(=O)(=O)c2ccc(C(=O)N3CCN(c4ccc(F)cc4)CC3)cc2)cc1	17	43	8	27*	34	·
Cc1ccc(C(=O)OCC(=O)NC2CCCC(C)C2C)cc1S(=O)(=O)N1CCCCC1 (stereo unspecified)	1	13	5	-37	-7	·
CC(=O)N1CCN(C(=S)c2ccc([N+](=O)[O-])cc2)CC1	4	1	76	1	-9	-17
Clc1ccc2nc(C3CCCCC3)c(CC3CCCCC3)n2c1	1	2	·	·	·	·
Cc1cc(NC(=O)C2C3C(=O)N(CCC(C)C)C(C(=O)NCc4ccccc4)C34C=CC2(C)O4)no1 (stereo unspecified)	9	4	46*	2	-2	-10
CCOC(=O)c1nn(-c2ccccc2C)c(=O)c2c(N)scc12	2	-41	9	-2	-14	-1
CC(=O)Nc1ccccc1OCC(=O)c1cc(C)n(Cc2cccs2)c1C	24	32	45	48*	55*	25*
CCOc1ccc(NC(=O)c2ccc(NC(=O)Cc3n[nH]c(=O)c4ccccc34)cc2)cc1	3	-4	4	-4	-4	-17
CC(C)(CC(=O)N1CCN(c2ccc(Cl)cc2)CC1)CC1=NS(=O)(=O)c2ccccc2N1	34	64*	48	75*	46	-12
CC(C)(C)OC(=O)NCCCC[C@H](NC(=O)c1nc[nH]c1C(=O)N1CCN(c2ccccc2)CC1)C(=O)OC(C)(C)C	15	33	-1	-21	-34	·
CCOC(=O)c1cc2c(=O)n3ccccc3nc2n(Cc2ccco2)c1=NC(=O)c1ccc(OC)cc1	0	-74	13	-8	-16	1
CCOc1ccc(N(CC(=O)Nc2cccc(Cl)c2)S(=O)(=O)c2c(C)noc2C)cc1	-2	18	18	40*	-5	-6
Cc1ccc(S(=O)(=O)N(C)c2ccc(OCC(=O)Nc3nc4c(ccc5ccccc54)s3)cc2)cc1	-1	-14	9	-2	-2	-7
CCC1CCc2sc(C(=O)NC3CCN(Cc4ccccc4)CC3)cc2C1 (stereo unspecified)	17	-8	9	-12	-4	·
Cc1oc2c(c1C(=O)NCc1cccnc1)C(=O)c1ccccc1C2=O	·	·	46*	-8	-32	-17
N#CCCn1cc(/C=N/O)c(-c2ccc(Cl)cc2)n1	3	14	2	-13	10	4
Cc1nn(Cc2cccc(F)c2)c(C)c1NC(=O)c1ccc(COc2ccccc2Cl)cc1	5	101*	15	6	14	2
N#Cc1nc(Cc2ccccc2)oc1NCc1ccccc1Cl	0	34	32	36*	22	10
O=C1NC(=S)NC1=Cc1ccccc1O	47*	12	·	·	·	·

Bioassay records deposited in PubChem by The Scripps Research Institute Molecular Screening Center.
